# Compound activity (PubChem)
# Compounds with a hit are over-represented: about 3.5% of the library has one in this group of screens.
# APP 5'UTR act – APP 5'UTR luciferase reporter activation; SH-SY5Y APP 5'UTR luciferase reporter, luminescence; zero percent = DMSO vehicle wells; activation, % at 2 µM; 190,000 compounds, 1% hits;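 active = activation above a set limit, based on mean plus 3 SD of controls, cut at about 140% in these data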
# FLuc act counter – firefly luciferase counter-screen for stimulation assays; P08659; ATPlite luciferase biochemical, luminescence, 10 min; 0 = ATP-free wells, 1 = DMSO control; activation factor at 10 µM; 200,000 tested, under 10 active; AID 1027;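 active = luciferase activation factor, scaled between plate controls, of at least 2 with compound at 10 µM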
# Target sequence (P08659 whole entry, looked up): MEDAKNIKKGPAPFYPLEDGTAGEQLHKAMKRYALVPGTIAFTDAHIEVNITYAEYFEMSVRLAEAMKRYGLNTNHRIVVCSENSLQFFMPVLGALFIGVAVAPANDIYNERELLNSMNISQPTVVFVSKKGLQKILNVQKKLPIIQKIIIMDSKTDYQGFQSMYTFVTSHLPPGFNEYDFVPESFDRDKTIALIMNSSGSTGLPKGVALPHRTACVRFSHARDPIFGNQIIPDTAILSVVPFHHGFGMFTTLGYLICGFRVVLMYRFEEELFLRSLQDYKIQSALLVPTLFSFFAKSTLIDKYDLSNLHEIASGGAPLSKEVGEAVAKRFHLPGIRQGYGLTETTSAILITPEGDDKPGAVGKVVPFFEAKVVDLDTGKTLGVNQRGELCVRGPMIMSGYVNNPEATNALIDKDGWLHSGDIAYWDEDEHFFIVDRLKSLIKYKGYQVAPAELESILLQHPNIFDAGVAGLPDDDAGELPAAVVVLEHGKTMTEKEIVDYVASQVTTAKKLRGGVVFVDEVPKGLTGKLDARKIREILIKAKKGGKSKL
#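 Assay system – cell-free luciferase reagent · Medium – PBS-based ATP solution · Dosing – test compounds dosed from 2 mM stocks in 100% DMSO · Timing – 10 min, room temperature · Technique – light output (luminescence) · Measure – luminescence gain marking luciferase activators · Controls – No-ATP low control, compound-free enzyme-plus-ATP high control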
# NF-kB expr up – compounds increasing NF-kB expression in human neuronal cells. NF-kB reporter expression; active compounds read high. fold change at 12.5 µM. 190,000 compounds, 1.6% hits; in the data active = fold change above about 3.3
# Pf gametocyte – kills late stage P. falciparum gametocytes; P. falciparum stage V gametocytes, ATP luminescence, 24 h; 150,000 compounds, 0.065% hits; inhibition, % at 10.9 µM;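 active = inhibition above the mean plus 3 SD of compounds within the control limits, set per campaign, cut at about 38% in these data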;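 note: 0% = DMSO wells and 100% = medium only without gametocytes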
# STAT1 act – increases IFN-gamma driven STAT1 reporter signal. NIH 3T3 STAT1-luciferase reporter, luminescence; 100% = IFN-gamma alone, no compound. activation (% of control), % at 5.5 µM. AID 932. 200,000 compounds, 2.6% hits;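 active = activation above the screen-wide mean activation plus 3 SD, cut at about 130% in these data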;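 note: raw ratio to IFN-gamma control signal so 100% means no change and 0% no light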
# FLuc inh counter – counter-screen for luciferase assay inhibitors: firefly luciferase inhibition. P08659. ATPLite firefly luciferase biochemical luminescence, 10 min. inhibition, % at 10 µM. 200,000 compounds, 1.5% hits. AID 1006;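 active = inhibition above about 50% when tested at 10 µM, limit read from the data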
# STAT1 act conf – STAT1 activation, confirmation assay | NIH 3T3 STAT1-luciferase reporter, IFN-gamma potentiation, luminescence; 100% = IFN-gamma EC80 alone, no compound | shares compounds with STAT1 act | AID 1262 | 1,200 compounds, 97% hits | activation (% of control), % at 5.7 µM;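 active = activation above a set limit carried over from the earlier primary STAT1 screen, cut at about 140% in these data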;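 note: simple ratio to median IFN-gamma plus DMSO wells so 0% means no light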
# NFkB act – NF-kappaB activation in STAT1 activator counter-screen. shares compounds with STAT1 act. HEK293T NF-kB luciferase reporter, TNF-alpha stimulated, luminescence; 100% = TNF-alpha with vehicle only. activation (% of control), % at 5.7 µM. 1,200 compounds, 43% hits;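 active = activation above the mean of solvent-only control wells plus 3 SD, set per campaign, cut at about 130% in these data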;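 note: TNF-alpha given at a submaximal dose yielding about 80% of full reporter signal; values are well signal over median control so 100% means no change and 0% no light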
# STAT3 act 2 – activates human STAT3, counter-screen to STAT1 activators. 1,200 compounds, 46% hits. activation (% of control), % at 5.7 µM. shares compounds with STAT1 act. U3A cells STAT3-luciferase reporter, IL-6, luminescence; cells lack STAT1; 100 = IL-6 alone, no compound effect;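 active = activation above the solvent-only control well mean plus 3 SD, set per plate batch, cut at about 110% in these data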;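 note: 0% = no luminescence and 100% = median IL-6 plus DMSO wells; higher means more STAT3 reporter activation so hits are non-selective activators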
# * = called active by the depositor; . = no result shown.
SMILES,APP 5'UTR act,FLuc act counter,NF-kB expr up,Pf gametocyte,STAT1 act,FLuc inh counter,STAT1 act conf,NFkB act,STAT3 act 2
Cc1ccc(/C=C2/C(=O)c3ccc(C(=O)O)cc3C2=O)o1,-1,0.6,1.1,-9,96,42,.,.,.
Cc1nn(-c2ccccc2)nc1CNS(C)(=O)=O,.,.,.,-6,.,.,.,.,.
COc1ccc(-c2csc(N3C(=O)CNC3=S)n2)cc1,204*,0.7,5.3*,.,179*,28,260*,114,104
COc1cc(OC)nc(-n2ncc(Br)c(Br)c2=O)n1,-94,1.1,1.1,-1,240*,-6,273*,87,95
Cn1ccsc1=NC(=O)c1ccc(Cl)cc1,113,0.8,2.7,-14,156*,20,166*,130,118*
O=C(CCNS(=O)(=O)c1ccccc1F)NCc1ccc2c(c1)OCO2,16,1.1,1.1,21,96,-8,.,.,.
COC(=O)c1ccc(COc2ccccc2/C=C(\C#N)C(=O)Nc2ccc(C)cc2)cc1,19,1,1.1,5,151*,4,195*,135*,106
COc1ccc(CCNC(=O)c2cc(-c3cccs3)on2)cc1OC,-9,1.1,2.3,.,102,-8,.,.,.
CCCN1CCC(NC(=O)Cc2ccc(C)cc2)CC1,.,.,.,-17,.,.,.,.,.
COc1ccc(NC(=O)NC23CC4CC(CC(C4)C2)C3)cc1OC,7,1,1.4,.,95,-2,.,.,.
COc1ccc2c(c1)CCC/C2=N\NC(=O)c1ccoc1C,108,0.8,1.7,-10,151*,15,129*,117,100
CCc1ccc(/C=N/NC(=O)c2c[nH]c3ccccc23)s1,122,0.8,2.1,.,154*,24,189*,126,115*
COc1ccc2cc(C(N)=O)c(=Nc3ccccc3)oc2c1,137*,1,2,-18,152*,-4,142*,103,106
CSc1nc2ccc(NC(=O)NC(=O)c3c(F)cccc3F)cc2s1,.,.,.,-4,.,.,.,.,.
Cc1cccc(-c2cc(N)n(-c3ccccc3)n2)c1,152*,0.3,5.5*,21,174*,72*,185*,145*,113*
CCOC(=O)C(C)N1N=C(/C=C/c2ccc(OC)cc2)CCC1=O (configuration not stated),2,1.1,0.78,12,102,-6,.,.,.
Cc1csc(NC(=O)c2ccc(C)c([N+](=O)[O-])c2)n1,172*,0.6,5.6*,21,184*,36,236*,112,96
O=C1c2ccccc2NC(c2ccco2)N1/N=C/c1ccco1 (configuration not stated),13,1,1.4,13,109,-2,.,.,.
CCN(CC)S(=O)(=O)c1cc(NC(=O)NCCCl)ccc1C,.,.,.,-4,.,.,.,.,.
CCc1ccccc1-n1ncc(C(=O)Nc2ccc(OC)cc2)c1C,.,.,.,-10,.,.,.,.,.
COc1ccc(C(=O)c2ccccc2Cl)cc1,4,1,1.1,2,97,-4,.,.,.
COc1ccccc1-c1noc(-c2ccccc2)n1,125,0.6,5.6*,9,176*,44,213*,142*,116*
COc1ccc(CNC(=O)c2ccc(C(C)C)cc2)cc1,132,0.9,3.7*,3,151*,6,177*,144*,128*
Cn1nnc(NC(=O)c2ccc3ccccc3c2)n1,19,0.8,1.4,.,100,24,.,.,.
CCOC(=O)CC(=O)CSc1nc(CC)c(C)cc1C#N,.,.,.,3,.,.,.,.,.
SMILES,APP 5'UTR act,FLuc act counter,NF-kB expr up,Pf gametocyte,STAT1 act,FLuc inh counter,STAT1 act conf,NFkB act,STAT3 act 2
c1ccc(-c2noc(CN3CCN(c4ccccc4)CC3)n2)cc1,.,1.1,1.1,.,98,-8,.,.,.
Clc1ccc2nc(C3CCN(Cc4ccccc4)CC3)[nH]c2c1,-1,1.1,0.95,.,101,-6,.,.,.
Cc1ccc(/C=C(\C#N)c2nc3ccccc3[nH]2)s1,215*,0.5,6.1*,.,162*,47,222*,137*,101
COc1ccc(N=Cc2c(O)[nH]c3ccccc23)cc1,181*,0.5,4.9*,-1,216*,52*,269*,135*,111*
CCOC(=O)c1c(C)[nH]c(N=Nc2ccc(C)cc2)c1C,141*,1,4.1*,.,154*,2,230*,146*,102
CC1CC(C)CN(CCCNC(=O)c2csc3c2CCCC3)C1 (configuration not stated),-8,1,1.2,-3,109,-2,.,.,.
O=C(Nc1ccc(N2CCN(C(=O)c3ccccc3)CC2)cc1)c1ccc([N+](=O)[O-])o1,-94,1,0.22,-14,173*,-1,92,105,93
Cc1cccc2cc(CN(Cc3cccs3)S(=O)(=O)c3ccc4c(c3)OCCO4)c(=O)[nH]c12,8,1,0.56,-1,99,3,.,.,.
O=C(c1cc(-c2ccc(Cl)c(Cl)c2)on1)N1CCCCC1,37,1,3.2,.,159*,2,188*,137*,114*
CCOC(=O)CCc1c(C)c2ccc(OCC(=O)OC(C)C)cc2oc1=O,4,1.1,0.92,-2,98,-5,.,.,.
N#C/C(=N\Nc1ccc(F)cc1)C(=N)N1CCCCC1,138*,0.5,8.2*,.,155*,55*,216*,127,115*
Cc1occc1C(=O)Nc1cc(C(C)(C)C)on1,148*,0.7,4.5*,.,152*,29,191*,127,122*
O=C1CNC(=S)N1c1nc(-c2ccccc2)cs1,56,0.9,1.7,18,154*,12,188*,131,115*
CSc1nc2c(c(C(F)(F)F)n1)CC(C)CC2 (configuration not stated),-7,1,1.3,.,106,-3,.,.,.
O=c1[nH]c2ccccc2nc1/C=C/c1ccc(F)cc1,107,0.3,1.8,-8,159*,68*,166*,130,107
Cn1c(SCC(=O)NNC(=O)Cc2ccccc2)nnc1-c1ccccc1,20,1,1.3,.,98,1,.,.,.
Cc1ccc2[nH]c(-c3cccc(N)c3)cc2c1,152*,0.8,3.3,.,183*,16,213*,146*,104
